Results on 23 molecules are retold here after ChEMBL document CHEMBL4665831, “Ultrapotent Inhibitor of Clostridioides difficile Growth, Which Suppresses Recurrence In Vivo” (J Med Chem, 2020).

A value given as a limit tells only on which side of the number the result lay.

For one series, the system named is Escherichia coli. In words: Antimicrobial activity against Escherichia coli JW55031 harboring TolC mutant assessed as reduction in microbial growth after 48 hrs by CLSI based broth microdilution method. The class given is functional. In outline: (§1)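 CLSI broth microdilution: strains were grown aerobically overnight on tryptone soy agar at 37°C. A 0.5 McFarland suspension was diluted to ~5 × 10^5 CFU/mL in cation-adjusted Mueller-Hinton broth (E. coli) or tryptone soy broth (enterococci), and agents were serially diluted.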
(Broth dilution looks for growth in wells or tubes with falling amounts of substance.)

Series [1] deals with Clostridioides difficile. In words: Antimicrobial activity against Clostridioides difficile ATCC BAA 1801 assessed as reduction in microbial growth after 48 hrs by broth microdilution method. Format: functional. The method in brief:
(§2)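 Broth microdilution: a 0.5 McFarland suspension was diluted in brain heart infusion supplemented (BHIS) broth to ~5 × 10^5 CFU/mL. Agents were serially diluted and plates incubated anaerobically at 37°C for 48 h.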

In series [2] the test system is Clostridioides difficile. As to the kind of experiment: Antimicrobial activity against Clostridioides difficile NR-32895 P19 assessed as reduction in microbial growth after 48 hrs by broth microdilution method. The class given is functional. The method in brief: as §2
The subject of series [3] is Bacteroides fragilis. In words: Antibacterial activity against Bacteroides fragilis HM-709 assessed as reduction in microbial growth after 48 hrs by broth microdilution method. The class given is organism-based. The method in brief:
(§3)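 Gut commensal MICs by broth microdilution: a 0.5 McFarland suspension was diluted to ~5 × 10^5 CFU/mL in BHIS broth (Bacteroides) or MRS broth (Lactobacillus). Agents were serially diluted and incubated 48 h at 37°C. MIC was read by visual inspection of growth.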

Series [4] concerns Lactobacillus crispatus. As to the kind of experiment: Antibacterial activity against Lactobacillus crispatus HM-371 assessed as reduction in microbial growth after 48 hrs by broth microdilution method. In outline:
as §3

In series [5] the test system is Clostridioides difficile. In words: Antimicrobial activity against Clostridioides difficile NR-13435 isolate 9 assessed as reduction in microbial growth after 48 hrs by broth microdilution method. The class given is functional. In outline: as §2
The next series concerns Lactobacillus gasseri. In words: Antibacterial activity against Lactobacillus gasseri HM-400 assessed as reduction in microbial growth after 48 hrs by broth microdilution method. In outline:
as §3

The subject of series [6] is Clostridioides difficile. As to the kind of experiment: Antimicrobial activity against Clostridioides difficile NR-32891 P13 assessed as reduction in microbial growth after 48 hrs by broth microdilution method. The class given is functional. In outline:
as §2

The test system of series [7] is Clostridioides difficile. In words: Antimicrobial activity against Clostridioides difficile NR-13432 isolate 6 assessed as reduction in microbial growth after 48 hrs by broth microdilution method. Format: functional. The method in brief:
as §2

A further series concerns Phocaeicola dorei. In words: Antibacterial activity against Bacteroides dorei HM-719 assessed as reduction in microbial growth after 48 hrs by broth microdilution method. The class given is organism-based. In outline: as §3
In series [8] the test system is Clostridioides difficile. In words: Antimicrobial activity against Clostridioides difficile ATCC 43255 assessed as reduction in microbial growth after 48 hrs by broth microdilution method. The class given is functional. In outline: as §2
Series [9] deals with Lactobacillus crispatus. As to the kind of experiment: Antibacterial activity against Lactobacillus crispatus HM-103 assessed as reduction in microbial growth after 48 hrs by broth microdilution method. The method in brief: as §3
Series [10] relates to Clostridioides difficile. In words: Antimicrobial activity against Clostridioides difficile NR-32904 P30 assessed as reduction in microbial growth after 48 hrs by broth microdilution method. The class given is functional. The method in brief:
as §2

Series [11] has as its system Bacteroides fragilis. As to the kind of experiment: Antibacterial activity against Bacteroides fragilis HM-711 assessed as reduction in microbial growth after 48 hrs by broth microdilution method. The class given is organism-based. The method in brief:
as §3

The test system of series [12] is Clostridioides difficile. In words: Antimicrobial activity against Clostridioides difficile NR-32883 P2 assessed as reduction in microbial growth after 48 hrs by broth microdilution method. The class given is functional. In outline: as §2
Series [13] relates to Clostridioides difficile. In words: Antimicrobial activity against Clostridioides difficile ATCC 43255 assessed as drug resistance by measuring frequency of mutation at 15 times of MIC after 48 hrs. The class given is functional.
A further series deals with Enterococcus faecalis. As to the kind of experiment: Antimicrobial activity against vancomycin-resistant Enterococcus […] ATCC 51299 assessed as reduction in microbial growth after 48 hrs by CLSI based broth microdilution method. Format: functional. The method in brief:
as §1

The subject of series [14] is Clostridioides difficile. In words: Antibacterial activity against Clostridioides difficile ATCC 43255 infected in CDI mouse model assessed as survival rate at 10 mg/kg, po for 5 days relative to control. The class given is functional. The settings on record: ATCC 43255, po, 120 h, time 5 day.
Series [15] has as its system Clostridioides difficile. As to the kind of experiment: Antimicrobial activity against Clostridioides difficile ATCC 43255 assessed as drug resistance by measuring frequency of mutation at 20 times of MIC after 48 hrs. The class given is functional.
For series [16], the system named is Clostridioides difficile. As to the kind of experiment: Antibacterial activity against Clostridioides difficile ATCC 43255 infected in CDI mouse model assessed as bacterial recurrence at 10 mg/kg, po for 5 days and measured on day 21 relative to control. The class given is functional. The settings on record: time 21 day.
The subject of the next series is Enterococcus faecium. As to the kind of experiment: Antimicrobial activity against vancomycin-resistant Enterococcus faecium ATCC 700221 assessed as reduction in microbial growth after 48 hrs by CLSI based broth microdilution method. Format: functional. In outline: as §1
In series [17] the target is Cyclin-dependent kinase 2 (Homo sapiens, UniProt P24941). In words: Inhibition of human CDK2 expressed in sf9 insect cells.

On to GENTAMICIN, for which, in the series on Escherichia coli, the MIC stood at 0.52 µM.

As for `O=C(Nc1nnc(-c2ccc(F)cc2)o1)c1ccc(SC(F)(F)F)cc1`, the MIC in the series on Clostridioides difficile [1] was 10.4 µM.

As for `O=C(Nc1nnc(-c2ccc(Cl)cc2)o1)c1ccc(SC(F)(F)F)cc1`, in the series on Clostridioides difficile [1], the MIC came out at 5 µM.

Regarding `O=C(Nc1nnc(-c2ccccc2)o1)c1ccc(SC(F)(F)F)cc1`, the MIC in the series with Clostridioides difficile [1] stood at 5.5 µM.

On to `O=C(Nc1nnc(-c2cccs2)o1)c1ccc(SC(F)(F)F)cc1`, for which the MIC in the series on Clostridioides difficile [1] was 1.4 µM.

On to `O=C(Nc1nnc(-c2ccccc2Cl)o1)c1ccc(SC(F)(F)F)cc1`, for which the MIC in the series on Clostridioides difficile [1] was determined as 10 µM.

In the case of `CCc1c(Cl)c(O)c(Cl)c(O)c1C(=O)O[C@H]1[C@H](O)[C@H](OC)[C@H](OC/C2=C\C=C\C[C@H](O)/C(C)=C/[C@H](CC)[C@@H](O[C@@H]3OC(C)(C)[C@@H](OC(=O)C(C)C)[C@H](O)[C@@H]3O)/C(C)=C/C(C)=C/C[C@@H]([C@@H](C)O)OC2=O)O[C@@H]1C` [FIDAXOMICIN], the MIC with Clostridioides difficile [2] is 0.03 µM; in the series on Bacteroides fragilis [3], over 60.5 µM; with Lactobacillus crispatus [4] it was over 60.5 µM; with Clostridioides difficile [5], 0.06 µM; with Lactobacillus gasseri, over 60.5 µM; with Clostridioides difficile [6], 0.01 µM. In addition, the MIC in the series on Clostridioides difficile [7] was 0.06 µM; with Phocaeicola dorei, over 60.5 µM; in the series on Clostridioides difficile [8] it was 0.01 µM; with Lactobacillus crispatus [9], over 60.5 µM; with Clostridioides difficile [10] it was 0.01 µM; in the series with Bacteroides fragilis [11], over 60.5 µM. Moreover, the MIC came to 0.03 µM in the series on Clostridioides difficile [12] and 0.06 µM with Clostridioides difficile [1].

With `CN[C@H](CC(C)C)C(=O)N[C@H]1C(=O)N[C@@H](CC(N)=O)C(=O)N[C@H]2C(=O)N[C@H]3C(=O)N[C@H](C(=O)N[C@H](C(=O)O)c4cc(O)cc(O)c4-c4cc3ccc4O)[C@H](O)c3ccc(c(Cl)c3)Oc3cc2cc(c3O[C@@H]2O[C@H](CO)[C@@H](O)[C@H](O)[C@H]2O[C@H]2C[C@](C)(N)[C@H](O)[C@H](C)O2)Oc2ccc(cc2Cl)[C@H]1O` [VANCOMYCIN], the MIC with Clostridioides difficile [2] is 0.7 µM; in the series on Bacteroides fragilis [3], 22.1 µM; in the series with Lactobacillus crispatus [4] it was 1.4 µM; in the series with Escherichia coli, over 44.2 µM; in the series with Enterococcus faecalis, over 44.2 µM; with Clostridioides difficile [5] it was 0.7 µM. Moreover, the MIC result in the series on Lactobacillus gasseri was “<= 0.7 uM”; with Clostridioides difficile [6], 0.4 µM; in the series with Clostridioides difficile [7] it was 0.2 µM; with Phocaeicola dorei, 44.2 µM; in the series on Clostridioides difficile [8] it was 0.7 µM; in the series on Lactobacillus crispatus [9] it was 1.4 µM. Further, the MIC with Clostridioides difficile [10] turned out to be 0.7 µM; in the series on Bacteroides fragilis [11], 44.2 µM; with Clostridioides difficile [12], 0.4 µM; with Clostridioides difficile [1] it was 0.7 µM. Also, the Activity in the series with Clostridioides difficile [13] was <1.1 10^-9No_unit; with Clostridioides difficile [15] it was <1.1 10^-9No_unit; with Clostridioides difficile [16] it was 83.3%. In the series with Clostridioides difficile [14], the survival at 10 mg/kg is 100%.

For `COc1ccc(-c2nnc(NC(=O)c3ccc(SC(F)(F)F)cc3)o2)cc1`, the MIC in the series with Clostridioides difficile [1] came to 10.1 µM.

As for `O=C(Nc1nnc(-c2ccccn2)o1)c1ccc(SC(F)(F)F)cc1`, the MIC in the series on Clostridioides difficile [1] came to 21.8 µM.

`CC(C)c1ccc(-c2nnc(NC(=O)c3ccc(SC(F)(F)F)cc3)o2)cc1`: in the series with Clostridioides difficile [1], the MIC is 314 µM.

For the molecule `O=C(Nc1nnc(-c2cccc(C(F)(F)F)c2)o1)c1ccc(SC(F)(F)F)cc1`, the MIC with Clostridioides difficile [1] stood at 0.04 µM.

Turning to `COc1ccc(Cl)cc1-c1nnc(NC(=O)c2ccc(SC(F)(F)F)cc2)o1`, in the series on Clostridioides difficile [1], the MIC was 4.7 µM.

In the case of `COc1cccc(-c2nnc(NC(=O)c3ccc(SC(F)(F)F)cc3)o2)c1`, in the series on Clostridioides difficile [1], the MIC is 10.1 µM.

As for `Cc1ccc(-c2nnc(NC(=O)c3ccc(SC(F)(F)F)cc3)o2)cc1`, the MIC with Clostridioides difficile [1] turned out to be 10.5 µM.

On to `O=C(Nc1nnc(-c2ccc(C(F)(F)F)cc2)o1)c1ccc(SC(F)(F)F)cc1`, for which, in the series with Clostridioides difficile [1], the MIC is 0.29 µM.

For the molecule `O=C(Nc1nnc(-c2cccc(F)c2)o1)c1ccc(SC(F)(F)F)cc1`, the MIC with Clostridioides difficile [1] came out at 0.08 µM.

Regarding `CC(=O)NC[C@H]1CN(c2ccc(N3CCOCC3)c(F)c2)C(=O)O1` [LINEZOLID], the values for the MIC in the series with Escherichia coli, in the series on Enterococcus faecalis and with Enterococcus faecium were 47.4 µM, 3 µM and 3 µM, respectively.

Take `O=C(Nc1nnc(-c2ccc(Cl)cc2Cl)o1)c1ccc(SC(F)(F)F)cc1`: the MIC in the series with Clostridioides difficile [1] stood at 0.07 µM.

Consider `Cc1ncc([N+](=O)[O-])n1CCO` [METRONIDAZOLE], for which the MIC in the series with Clostridioides difficile [2] was 1.46 µM; in the series with Bacteroides fragilis [3], 11.68 µM; with Lactobacillus crispatus [4] it was over 373.9 µM; in the series with Enterococcus faecalis it was over 374 µM; in the series with Clostridioides difficile [5], 0.7 µM; in the series with Lactobacillus gasseri it was over 373.9 µM. Besides, the MIC in the series with Clostridioides difficile [6] is 0.7 µM; in the series on Clostridioides difficile [7] it was 1.46 µM; in the series with Phocaeicola dorei it was 5.84 µM; in the series on Clostridioides difficile [8], 1.46 µM; with Lactobacillus crispatus [9], over 373.9 µM; with Clostridioides difficile [10], 1.46 µM. The MIC with Bacteroides fragilis [11] is 5.84 µM; in the series on Clostridioides difficile [12] it was 0.7 µM; in the series with Clostridioides difficile [1], 1.46 µM; in the series on Enterococcus faecium, over 374 µM.

Consider `O=C(Nc1nnc(-c2ccccc2F)o1)c1ccc(SC(F)(F)F)cc1`, for which the MIC in the series on Clostridioides difficile [1] is 10.4 µM.

On to `CN1CC[C@H](c2c(O)cc(O)c3c(=O)cc(-c4ccccc4)oc23)[C@H](O)C1`, for which the IC50 – broadly, the concentration at which inhibition is half-maximal – in series [17] stood at 2400 nM.

For the molecule `O=C(Nc1nnc(-c2cccc(Cl)c2)o1)c1ccc(SC(F)(F)F)cc1`, the MIC with Clostridioides difficile [1] was 0.08 µM.
